An excerpt weighted towards active compounds, which were near 1.9% of everything screened.
N-glyco inh: N-linked glycosylation inhibition; D54 ERlucT glycosylation luciferase reporter, 24 h; percent of 100 nM tunicamycin response; reporter increase, % at 12.5 µM; 360,000 tested, 0.23% active; AID 588692;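 active = mean luciferase reporter signal, scaled so untreated is 0 and the glycosylation-blocking control 100, at or above a set limit in every replicate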;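 note: luciferase carries N-glycosylation sites so blocking glycosylation raises the light; 0% = median of neutral control wells and 100% = median of 100 nM tunicamycin wells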
SR-BI HDL uptake: inhibitors of mouse SR-BI mediated HDL lipid uptake | Q61009 | ldlA[mSR-BI] CHO cells, DiI-HDL uptake fluorescence, 3 h | inhibition, % at 12.5 µM | 320,000 tested, 0.96% active;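 active = mean replicate inhibition of at least 70% and a set share of replicates each scoring 70 or more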;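 note: 0% = median of neutral control wells and 100% = median of positive control wells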
PglD inh: PglD (C. jejuni) enzyme inhibition; inhibition, % at 12.5 µM; 360,000 tested, 0.098% active; purified PglD enzyme, DTNB colorimetric CoA detection; AID 602405; in the data active = inhibition above about 16%, passing the limit was not always enough
Env fusion inh: HIV envelope-mediated fusion inhibition. HeLa-JRFL Env/CEM21 cell fusion, luciferase. inhibition, % at 12.3 µM. 360,000 tested, 1.1% active;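 active = mean replicate inhibition score of at least 50 and every replicate individually at or above 50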;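 note: 0% = plate neutral controls and 100% = maraviroc near 300 nM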
Rtt109 HAT inh: C. albicans Rtt109 histone acetyltransferase inhibition; Q5AAJ8; purified Rtt109/Vps75, ThioGlo CoA-SH fluorescence, 4 h; inhibition, % at 34.9 µM; 330,000 tested, 0.16% active;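 active = inhibition of at least 50% in every replicate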
Target sequence (Q5AAJ8 whole entry, looked up): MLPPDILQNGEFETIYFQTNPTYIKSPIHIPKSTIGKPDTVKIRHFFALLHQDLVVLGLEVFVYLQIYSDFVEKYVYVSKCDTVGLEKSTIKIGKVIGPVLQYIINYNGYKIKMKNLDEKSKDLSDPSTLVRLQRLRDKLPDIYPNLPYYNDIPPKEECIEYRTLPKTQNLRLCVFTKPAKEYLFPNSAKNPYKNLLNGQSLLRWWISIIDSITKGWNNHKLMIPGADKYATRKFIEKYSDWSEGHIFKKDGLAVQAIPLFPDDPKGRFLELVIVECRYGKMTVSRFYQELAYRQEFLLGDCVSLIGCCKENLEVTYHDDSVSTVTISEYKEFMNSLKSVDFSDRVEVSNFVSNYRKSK
SR-BI DiI-HDL act: activators of SR-BI mediated HDL lipid uptake | AID 504775 | CHO ldlA[mSR-BI] cells, DiI-HDL uptake fluorescence, 3 h; 100 = double the neutral-control signal | 320,000 tested, 0.096% active | activation, % at 12.5 µM;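 active = mean replicate activation of at least 60% and every replicate at or above 60%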;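 note: 0% = median plate neutral-control signal and 100% = twice that signal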
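Material – SR-BI-overexpressing, LDLR-lacking CHO cells · Medium – BSA-supplemented, HEPES-buffered Ham's F12, pH 7.4 · Doses – single concentration · Times – compound with DiI-HDL co-incubation, 3 h at 37 °C · Measured by – bottom-read fluorescence, 550/595 nm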
* = called active by the depositor; [ ] = another dose, or the depositor's remark.

`O=C1[C@@H]2Cc3c([nH]c4ccccc34)C(c3ccc([N+](=O)[O-])cc3)N2C(=O)CN1C1CC1` (stereo not given in full) gave N-glyco inh 43*, SR-BI HDL uptake 40, PglD inh -5, Env fusion inh 24, Rtt109 HAT inh 6 and SR-BI DiI-HDL act -40.
O=C(C[C@@H]1C[C@@H]2c3cc(NC(=O)C4CCC4)ccc3O[C@@H]2[C@@H](CO)O1)NCc1cccc(F)c1 was read as PglD inh 3 and Env fusion inh 5[16.7 µM].
For CC(=O)Nc1ccc(NC(=O)c2cccc(-c3cc4ccccc4oc3=O)c2)cc1 the results were N-glyco inh 0, SR-BI HDL uptake 33, PglD inh 0, Env fusion inh -3, Rtt109 HAT inh -7 and SR-BI DiI-HDL act -33.
Screening C[C@@H]1CN([C@H](C)CO)C(=O)c2cc(NC(=O)Nc3ccc(F)cc3)ccc2O[C@@H](C)CCCCO[C@@H]1CN(C)Cc1ccc(Cl)c(Cl)c1 returned PglD inh -2 and Env fusion inh 8[16.7 µM].
For O=C(Nc1ccc(OC(F)F)cc1)Nc1cccc(C(F)(F)F)c1 the results were N-glyco inh -17, SR-BI HDL uptake 24, PglD inh -8, Env fusion inh 75*, Rtt109 HAT inh 3 and SR-BI DiI-HDL act -24.
CCOC(=O)C1=C(CN2CCOCC2)NC(=O)NC1c1cc(C)ccc1C (stereo not given) was read as N-glyco inh 3, SR-BI HDL uptake 12, PglD inh -3, Env fusion inh -21, Rtt109 HAT inh 27 and SR-BI DiI-HDL act -12.
`C[C@@H]1CN([C@@H](C)CO)S(=O)(=O)c2ccc(Br)cc2O[C@@H]1CN(C)Cc1ccccc1` gave PglD inh -1 and Env fusion inh inconclusive.
CC#CCN(CC#CC)S(=O)(=O)c1ccc(-n2cnnn2)c(OC)c1 was read as N-glyco inh 4, SR-BI HDL uptake 18, PglD inh -2, Env fusion inh -1, Rtt109 HAT inh 54* and SR-BI DiI-HDL act -18.
Cc1ccc(-c2csc(NC(=O)c3cccc(N4C(=O)CCC4=O)c3)n2)o1 was read as N-glyco inh 2, SR-BI HDL uptake 64, Rtt109 HAT inh 4 and SR-BI DiI-HDL act -62.
CCCN(CC1CC1)C(=O)CSc1ncnc2sc(C)c(C)c12 was read as N-glyco inh 0, SR-BI HDL uptake 34, PglD inh 3, Env fusion inh 69*, Rtt109 HAT inh 8 and SR-BI DiI-HDL act -34.
Screening CCN(CC)c1ccc(S(=O)(=O)N2CCCCC2)cc1NC(=O)CSCc1c(C)noc1C returned N-glyco inh -4, SR-BI HDL uptake 16, PglD inh -3, Env fusion inh 62*, Rtt109 HAT inh 14 and SR-BI DiI-HDL act -16.
O=C(Nc1cccc(F)c1)N1C[C@H]2[C@@H](c3ccccc31)[C@H](CO)N2C(=O)Cc1ccccc1 was read as PglD inh -4.
Screening COc1cccc(Nc2nc(-c3sc(NC(=O)CC(C)C)nc3C)cs2)c1 returned N-glyco inh -5, SR-BI HDL uptake 86*, PglD inh 3, Env fusion inh 17, Rtt109 HAT inh -4 and SR-BI DiI-HDL act -86.
CN(C)C(=O)c1ccc(-c2ccc([C@H]3[C@@H](CO)N4CCCCN(C(=O)C5CCCC5)C[C@H]34)cc2)cc1 was read as PglD inh 8.
`O=C(/C=C/c1ccccc1)c1ccc2c(c1)OCO2` gave N-glyco inh 1, SR-BI HDL uptake 0, PglD inh -11, Env fusion inh -16 and SR-BI DiI-HDL act 0.
C[C@@H]1CN([C@@H](C)CO)C(=O)c2cccc(NC(=O)c3ccc(-c4nccs4)cc3)c2O[C@H]1CN(C)C(=O)Nc1ccc(C(F)(F)F)cc1 was read as PglD inh 3.
`CC(C)=CCc1c(O)cc2oc3c(CC=C(C)C)c(O)c(O)c(CC=C(C)C)c3c(=O)c2c1O` gave N-glyco inh -16, SR-BI HDL uptake 105*, PglD inh -1, Rtt109 HAT inh 1 and SR-BI DiI-HDL act -105.
For C[C@H]1CN([C@@H](C)CO)C(=O)c2cc(NC(=O)C3CC3)ccc2O[C@H]1CN(C)S(=O)(=O)c1ccc(F)cc1 the results were PglD inh -1 and Env fusion inh 11[16.7 µM].
CCOc1c(C)cnc2c1c(=O)n(Cc1ccc(Cl)cc1)c(=O)n2C was read as N-glyco inh -2, SR-BI HDL uptake -3, PglD inh 2, Env fusion inh 85*, Rtt109 HAT inh 1 and SR-BI DiI-HDL act 3.
`COc1ccccc1C(=O)Nc1ccc(Oc2nnc(-c3ccc(C)cc3)c3ccccc23)cc1` gave N-glyco inh -6, SR-BI HDL uptake 84*, PglD inh 4, Env fusion inh -10, Rtt109 HAT inh -26 and SR-BI DiI-HDL act -84.
For CC(C)NC(=O)Nc1ccc2c(c1)C(=O)N([C@@H](C)CO)C[C@H](C)[C@H](CN(C)C(=O)Nc1ccc(F)cc1)O2 the results were PglD inh -1 and Env fusion inh 70*[16.7 µM].
For C[C@H]1O[C@@H](O[C@H]2[C@@H](O)C[C@H](O[C@H]3[C@@H](O)C[C@H](O[C@H]4CC[C@@]5(C)[C@H](CC[C@@H]6[C@@H]5C[C@@H](O)[C@]5(C)[C@@H](C7=CC(=O)OC7)CC[C@]65O)C4)O[C@@H]3C)O[C@@H]2C)C[C@H](O)[C@@H]1O the results were N-glyco inh -20, SR-BI HDL uptake 12, PglD inh 14, Env fusion inh 86*, Rtt109 HAT inh 2 and SR-BI DiI-HDL act -12.
`CCn1c(-c2ccccc2)c(C(=O)CCl)c2ccccc21` gave N-glyco inh 13, SR-BI HDL uptake -16, Env fusion inh 41, Rtt109 HAT inh 3 and SR-BI DiI-HDL act 16.
For CC(=O)c1sc(N/N=C\c2c(O)ccc3ccccc23)nc1C the results were N-glyco inh -11, SR-BI HDL uptake 97*, PglD inh -1, Env fusion inh -139, Rtt109 HAT inh 8 and SR-BI DiI-HDL act -97.
For CCOc1ccc(S(=O)(=O)NCc2ccncc2)cc1 the results were N-glyco inh 0, SR-BI HDL uptake -8, PglD inh 7, Env fusion inh 85*, Rtt109 HAT inh 7 and SR-BI DiI-HDL act 8.
O=C(CCCN1C(=O)/C(=C\c2ccccc2)SC1=S)Nc1ccc(O)cc1 was read as N-glyco inh -4, SR-BI HDL uptake -14, PglD inh -3, Env fusion inh 24, Rtt109 HAT inh 18 and SR-BI DiI-HDL act 14.
`CCS(=O)(=O)N1Cc2ccccc2CC1C(=O)Nc1nc(C)cs1` (stereo not given) gave N-glyco inh -10, SR-BI HDL uptake -16, Env fusion inh -37, Rtt109 HAT inh 3 and SR-BI DiI-HDL act 16.
For CC1(C)CC(=O)C=C(c2ccc(F)cc2OCc2ccccc2)C1 the results were N-glyco inh -3, SR-BI HDL uptake 41, PglD inh -2, Env fusion inh 77*, Rtt109 HAT inh -9 and SR-BI DiI-HDL act -41.
Screening C[C@@H]1CCCCO[C@@H](CN(C)S(=O)(=O)c2cccs2)[C@H](C)CN([C@@H](C)CO)C(=O)c2cc(NC(=O)Cc3ccccc3)ccc2O1 returned PglD inh -3 and Env fusion inh -50[16.7 µM].
Screening COc1ccccc1-c1ccc2c(c1)C(C)(Cc1ccc(Cl)cc1)C(=O)N2 (stereo not given) returned N-glyco inh -1, PglD inh 4 and Env fusion inh 12.

Screens (PubChem)
